Results from ChEMBL document CHEMBL1777723, “Design, synthesis, and evaluation of bromo-retrochalcone derivatives as protein tyrosine phosphatase 1B inhibitors” (Bioorg Med Chem Lett, 2011).

Experiments:
[1] = biological target: T1, Tyrosine-protein phosphatase non-receptor type 1 (Homo sapiens) (UniProt P18031); assay: (§1) Inhibition of recombinant human PTP1B using p-nitrophenyl phosphate as substrate after 30 mins
T1 sequence (whole entry): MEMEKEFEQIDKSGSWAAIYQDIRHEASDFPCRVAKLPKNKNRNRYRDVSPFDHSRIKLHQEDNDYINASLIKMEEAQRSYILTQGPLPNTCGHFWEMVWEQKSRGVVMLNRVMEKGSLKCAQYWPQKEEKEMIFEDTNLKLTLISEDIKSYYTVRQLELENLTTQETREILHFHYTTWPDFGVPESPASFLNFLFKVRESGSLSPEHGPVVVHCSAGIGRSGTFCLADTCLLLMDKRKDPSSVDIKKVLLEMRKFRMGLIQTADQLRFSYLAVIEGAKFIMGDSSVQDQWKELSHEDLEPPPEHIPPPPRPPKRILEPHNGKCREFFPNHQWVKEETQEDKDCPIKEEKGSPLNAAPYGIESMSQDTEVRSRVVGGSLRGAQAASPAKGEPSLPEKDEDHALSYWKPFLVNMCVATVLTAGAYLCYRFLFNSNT
In short: (§2)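 Reaction buffer: 10 citrate pH […], 0.1 M NaCl, 1 mM EDTA, 1 mM dithiothreitol. Enzyme and sample were added with 50 of 4 mM pNPP substrate stock, incubated 30 min at 37 °C, then quenched with 10 N NaOH.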

[2] = biological target: T2, Tyrosine-protein phosphatase non-receptor type 1 (Homo sapiens, UniProt P18031); assay: as §1; in short: as §2
T2 sequence (P18031 whole entry): T1 sequence (whole entry)

SMILES	inhibition [1]	IC50 [2]
C=CCN(CC=C)c1ccc(C(=O)/C=C/c2cc(Br)c(O)cc2OC)cc1	Dose-dependent effect	3.4 µM
COc1cc(O)c(Br)cc1/C=C/C(=O)c1ccc(OS(C)(=O)=O)cc1	Dose-dependent effect	18.4 µM
COc1cc(O)c(Br)cc1/C=C/C(=O)c1ccc(OCc2ccccc2)cc1	Dose-dependent effect	2.9 µM
CCCCOc1ccc(C(=O)/C=C/c2cc(Br)c(O)cc2OC)cc1	Dose-dependent effect	4.2 µM
COc1cccc(C(=O)/C=C/c2cc(Br)c(O)cc2OC)c1	Dose-dependent effect	11.1 µM
COc1cc(O)c(Br)cc1/C=C/C(=O)c1ccc(OC(=O)c2ccc(Br)cc2)cc1	Dose-dependent effect	2.3 µM
C=C(C)C(C)c1cc(C(=O)/C=C/c2cc(Br)c(O)cc2OC)ccc1OCC=C(C)C (stereo unspecified)	Dose-dependent effect	7 µM
C=C(C)C(C)c1cc(C(=O)/C=C/c2cc(Br)c(O)cc2O)ccc1OC (stereo unspecified)	Dose-dependent effect	2.6 µM
COc1cc(O)c(Br)cc1/C=C/C(=O)c1ccc(N2CCOCC2)cc1	Dose-dependent effect	8 µM
COc1cc(O)c(Br)cc1/C=C/C(=O)c1ccc(OCC(=O)O)cc1		> 30 µM
COc1cc(O)c(Br)cc1/C=C/C(=O)c1ccccc1N(C)C	Dose-dependent effect	13.9 µM
COc1cc(O)c(Br)cc1/C=C/C(=O)c1ccc(N(C)C)cc1		> 30 µM
COc1cc(O)c(Br)cc1/C=C/C(=O)c1cc2c(cc1N(C)C)OCO2	Dose-dependent effect	6.3 µM
COc1cc(O)c(Br)cc1/C=C/C(=O)c1ccc(OCCCC(=O)O)cc1	Dose-dependent effect	30 µM
COc1cc(O)c(Br)cc1/C=C/C(=O)c1ccc(OC(=O)c2ccc(C(C)(C)C)cc2)cc1	Dose-dependent effect	2.4 µM
C=CCN(CC=C)c1cccc(C(=O)/C=C/c2cc(Br)c(O)cc2OC)c1	Dose-dependent effect	4.5 µM
COc1cc(O)c(Br)cc1/C=C/C(=O)c1cccc(N)c1	Dose-dependent effect	6.8 µM
COc1cc(O)c(Br)cc1/C=C/C(=O)c1ccc(N)cc1	Dose-dependent effect	6.2 µM
COc1cc(O)c(Br)cc1/C=C/C(=O)c1cccc(N(C)C)c1	Dose-dependent effect	26.4 µM
COc1ccc(C(=O)/C=C/c2cc(Br)c(O)cc2OC)cc1	Dose-dependent effect	9.9 µM
C=CCc1cc(C(=O)/C=C/c2cc(Br)c(O)cc2OC)ccc1O	Dose-dependent effect	7.1 µM

SMILES	inhibition [1]	IC50 [2]
C=C(C)C(C)c1cc(C(=O)/C=C/c2cc(Br)c(OC3CCCCO3)cc2OC)ccc1O (stereo unspecified)	Dose-dependent effect	10.3 µM
CCOC(=O)COc1ccc(C(=O)/C=C/c2cc(Br)c(O)cc2OC)cc1	Dose-dependent effect	15.2 µM
C=CCN(CC=C)c1ccccc1C(=O)/C=C/c1cc(Br)c(O)cc1OC	Dose-dependent effect	3.5 µM
COc1cc(O)c(Br)cc1/C=C/C(=O)c1ccc(O)cc1	Dose-dependent effect	13.7 µM
C=C(C)C(C)c1cc(C(=O)/C=C/c2cc(Br)c(O)cc2OC)ccc1O (stereo unspecified)	Dose-dependent effect	6.9 µM
COc1cc(O)c(Br)cc1/C=C/C(=O)c1ccc(OS(=O)(=O)c2ccc(C)cc2)cc1	Dose-dependent effect	2.7 µM
COc1cc(O)c(Br)cc1/C=C/C(=O)c1ccc(OC)c(CC=C(C)C)c1	Dose-dependent effect	2.9 µM
COc1cc(O)c(Br)cc1/C=C/C(=O)c1cccc(N2CCCCC2)c1	Dose-dependent effect	4.9 µM
C=C(C)C(C)c1cc(C(=O)/C=C/c2cc(Br)c(OC3CCCCO3)cc2O)ccc1OC (stereo unspecified)	Dose-dependent effect	2.9 µM
C=C(C)C(C)c1cc(C(=O)/C=C/c2cc(Br)c(O)cc2OC)ccc1OC (stereo unspecified)	Dose-dependent effect	1.9 µM
C=C(C)[C@H](C)c1cc(/C=C/C(=O)c2ccc(O)cc2)c(OC)cc1O [LICOCHALCONE E]		20.7 µM
COc1cc(O)c(Br)cc1/C=C/C(=O)c1ccc(OCC=C(C)C)cc1	Dose-dependent effect	3.5 µM
COc1cc(O)c(Br)cc1/C=C/C(=O)c1ccc(NC(=O)c2ccc(C(C)(C)C)cc2)cc1	Dose-dependent effect	3.4 µM
COc1cc(O)c(Br)cc1/C=C/C(=O)c1ccc(-n2cccn2)cc1	Dose-dependent effect	6 µM
COc1cc(O)c(Br)cc1/C=C/C(=O)c1ccc(O)c(CC=C(C)C)c1	Dose-dependent effect	4.4 µM
COc1cc(O)c(Br)cc1/C=C/C(=O)c1cccc(NS(C)(=O)=O)c1	Dose-dependent effect	11.3 µM
C=CCc1cc(C(=O)/C=C/c2cc(Br)c(O)cc2OC)ccc1OC	Dose-dependent effect	5.3 µM
COc1cc(O)c(Br)cc1/C=C/C(=O)c1ccc(OC(=O)c2ccccc2)cc1	Dose-dependent effect	4.9 µM
CCOC(=O)CCCOc1ccc(C(=O)/C=C/c2cc(Br)c(O)cc2OC)cc1	Dose-dependent effect	10.8 µM
COc1cc(O)c(Br)cc1/C=C/C(=O)c1ccccc1N1CCCCC1	Dose-dependent effect	6.8 µM
COc1cc(O)c(Br)cc1/C=C/C(=O)c1ccc(N2CCCCC2)cc1	Dose-dependent effect	2.6 µM
